Rows were chosen to be rich in hits. Some 4.3% of all compounds tested hit in one or more screens of this group.
Yeast growth inh – growth inhibitors of yeast BB579 in restrictive medium, primary screen, yeast lifespan-shortening project, S. cerevisiae | OD615, 48 h | hit rate 0.51% among 140,000 | inhibition, % at 10 µM;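 active = inhibition above a set limit, 3 SD over the mean compound inhibition, cut at about 44% in these data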
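Detection: OD615 turbidity measurement; Material: Saccharomyces cerevisiae DeaD strain BB579, replicative lifespan model yeast; Timing: 48 h exposure, 30 °C; Doses: single 10 µM dose; Medium: CSMM-D restrictive synthetic medium containing dextrose (glucose); Controls: amphotericin B at 10 µg/mL as positive control.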
Yeast lifespan up – compounds extending yeast replicative lifespan, primary screen, S. cerevisiae, OD615. S. cerevisiae growth with nicotinamide; deaD strain in restrictive glucose medium. hit rate 0.68% among 130,000. inhibition of the nicotinamide effect, % at 10 µM;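 active = inhibition above a set limit, placed 3 SD over the median of all compounds, cut at about 26% in these data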;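 note: 0% = nicotinamide-treated wells and 100% = cells grown without nicotinamide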
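Assay system: engineered S. cerevisiae DeaD replicative-lifespan strain, galactose-grown log-phase cells; medium: restrictive CSMM-D dextrose medium; also added: nicotinamide, 1.5 mM, co-present with compound; schedule: 48 h compound exposure at 30 °C, humidified; detection: absorbance at 615 nm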
WT yeast gro inh – growth inhibition of WT strain, primary screen, mitochondrial fusion inhibitor project, WT and mutant strains, chemical genetic | mitochondrial fusion phenotypic screen | inhibition, % at 10 µM | hit rate 2.1% among 190,000 | AID 1362, 2008; in the data active = inhibition above about 58%; tested in S. cerevisiae
RAM network inh – inhibitors of the yeast RAM network, primary screen, dse1pr::URA3 reporter, 5-FOA selection; AID 868, 2007; inhibition, % at 50 µM; S. cerevisiae dse1pr::URA3 reporter, 5-FOA growth OD615, 2 d; analog-sensitive cbk1-as2 kinase mutant strain; hit rate 1.8% among 190,000;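 active = inhibition above a set limit, 3 SD over mean compound inhibition, cut at about 8.4% in these data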;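 note: 0% = DMSO-only wells with no growth and 100% = 10 µM 1-NA-PP1 full growth; inhibition rescues growth on 5-FOA so higher OD means more RAM inhibition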
Numbers without * were called inactive.

`COCCN(Cc1cc2ccc(C)cc2n2nnnc12)Cc1nnnn1C(C)(C)C` gave Yeast growth inh -39.2, WT yeast gro inh 2.7 and RAM network inh -0.2.
`COC(=O)c1cn(CCOc2ccc(C)cc2)c2ccccc12` gave Yeast growth inh -43.1, Yeast lifespan up -21.6, WT yeast gro inh 44.5 and RAM network inh 6.2.
Screening CSc1ccc(/C=C(\C#N)C(=O)NC2CCCCC2C)cc1 (centres undefined) returned Yeast growth inh -59.9, Yeast lifespan up 8.8, WT yeast gro inh -1.3 and RAM network inh 8.3.
For CC1(C)C=Cc2c(c3c(c4c(=O)c(-c5ccc(O)cc5)coc24)OC(C)(C)CC3)O1 the results were WT yeast gro inh 71.4* and RAM network inh 4.6.
Screening O=C(NC(Cc1c[nH]c2ccccc12)C(=O)Nc1ccc(OC(F)(F)F)cc1)c1cccs1 (centres undefined) returned Yeast growth inh 3.8, Yeast lifespan up 9.8, WT yeast gro inh 88.3* and RAM network inh 6.7.
For CCc1cccc(OCCCCNCCCOC)c1 the results were Yeast growth inh -0.3, Yeast lifespan up 1.2, WT yeast gro inh 6.7 and RAM network inh 1.3.
`CC(=O)c1ccc(N2CCN(C(=O)c3ccc(Cn4c(=S)[nH]c5ccc(N6CCOCC6)cc5c4=O)cc3)CC2)cc1` gave WT yeast gro inh -6.8 and RAM network inh 9.4*.
For CC(C)CCN1C(=O)c2ccc(C(=O)Nc3c[nH]c(=O)[nH]c3=O)cc2C1=O the results were WT yeast gro inh -0.4 and RAM network inh 3.7.
`Cc1cc(S(=O)(=O)N(Cc2ccccn2)Cc2ccco2)ccc1-n1cnnn1` gave Yeast growth inh -41.8, Yeast lifespan up -12.7, WT yeast gro inh -12.5 and RAM network inh 0.3.
`CCCCC(CCC(=O)Nc1ccccc1C(=O)OCC)C(=O)O` (centres undefined) gave Yeast growth inh -38.5, Yeast lifespan up -4.5, WT yeast gro inh 9.9 and RAM network inh 1.2.
O=C(/C=C/c1ccccc1)CC(O)(c1ccccc1)C(F)(F)C(F)F (centres undefined) was read as Yeast growth inh -41.5, Yeast lifespan up 40.2*, WT yeast gro inh 54.5 and RAM network inh 2.6.
COc1ccc(-c2c3c(=O)n(C)c(=O)n(C)c3cn2-c2cc(OC)ccc2OC)cc1 was read as Yeast growth inh -10.3, Yeast lifespan up -10.7, WT yeast gro inh 4.7 and RAM network inh 6.7.
Screening COc1ccc(C(C(=O)Nc2ccc(C(C)C)cc2)N(C)C(=O)c2ccc(=O)[nH]c2)cc1 (centres undefined) returned WT yeast gro inh -2.8 and RAM network inh 9.0*.
CC(=O)[C@H]1[C@H](c2cccc(Cl)c2)C(C#N)(C#N)[C@@H]2c3ccccc3C=CN21 was read as Yeast growth inh -39.3, Yeast lifespan up 44.7*, WT yeast gro inh -21.5 and RAM network inh 1.1.
`CCCc1ccc(Oc2c(-c3ccc(O)c(C)c3O)n[nH]c2C)cc1` gave Yeast growth inh 99.4*, Yeast lifespan up -14.5, WT yeast gro inh 89.7* and RAM network inh 9.1*.
`COc1ccc(-c2noc(N(C)CC(=O)Nc3cccc(C(F)(F)F)c3)n2)cc1` gave Yeast growth inh -18.4, Yeast lifespan up 2.5, WT yeast gro inh 64.6* and RAM network inh 10.5*.
For CCOC(=O)C1=CN(c2cccc(F)c2)C=C(C(=O)OCC)C1c1cc(OC)c(O)c([N+](=O)[O-])c1 the results were Yeast growth inh -13.8, Yeast lifespan up 0.0, WT yeast gro inh 87.8* and RAM network inh 6.0.
Screening COc1cccc(N(C(=O)CNC(=O)c2ccco2)C(C(=O)NC2CCCCC2)c2ccncc2)c1 (centres undefined) returned Yeast growth inh -60.8, Yeast lifespan up 6.4, WT yeast gro inh 6.7 and RAM network inh 2.0.
Cc1nn(-c2ccccc2)c(N2CCCC2)c1/C=N/Nc1ccc(S(=O)(=O)Nc2ccccc2)cc1[N+](=O)[O-] was read as Yeast growth inh -8.0, Yeast lifespan up 3.9, WT yeast gro inh 2.0 and RAM network inh 9.0*.
Screening O=C(Oc1ccc(=O)n(-c2ccccc2)n1)c1ccccc1 returned Yeast growth inh -52.2, Yeast lifespan up 35.9*, WT yeast gro inh -25.0 and RAM network inh -1.0.
`O=C(NCc1ccc2c(c1)OCO2)c1ccc(CSCc2ccccc2Cl)o1` gave Yeast growth inh -13.8, Yeast lifespan up 0.4, WT yeast gro inh 41.6 and RAM network inh 10.7*.
For Cn1c(C(=O)OCC(=O)NCc2ccco2)cc2sccc21 the results were Yeast growth inh -29.0, Yeast lifespan up -12.3, WT yeast gro inh 6.1 and RAM network inh 3.5.
`COc1cc(C2CC(=O)c3cnc(N4CCN(Cc5ccccc5)CC4)nc3C2)cc(OC)c1OC` (centres undefined) gave Yeast growth inh -21.2, Yeast lifespan up -25.6, WT yeast gro inh 1.5 and RAM network inh 4.2.
Cc1ccc(/C=C(/C#N)C(=O)NC(C)c2ccccc2)o1 (centres undefined) was read as Yeast growth inh 3.4, Yeast lifespan up 6.0, WT yeast gro inh 3.1 and RAM network inh 1.7.
Screening Cc1ccc(S(=O)(=O)CCC(=O)OCC(=O)Nc2cc(C)on2)cc1 returned Yeast growth inh -27.6, Yeast lifespan up -8.6, WT yeast gro inh 11.2 and RAM network inh 0.8.
C=CCNC(=S)NNC(=O)COc1ccc(Cl)cc1Cl was read as Yeast growth inh -34.9, Yeast lifespan up -1.0, WT yeast gro inh 67.8* and RAM network inh 0.4.
Screening COc1cc2c(cc1NC(=O)CSCC(=O)O)oc1ccccc12 returned Yeast growth inh -28.1, Yeast lifespan up -9.3, WT yeast gro inh 14.7 and RAM network inh -1.6.
For COc1ccccc1NC(C)C(=O)N/N=C/c1ccccc1OCc1cccc(Br)c1 (centres undefined) the results were Yeast growth inh -29.8, Yeast lifespan up 6.1, WT yeast gro inh 0.5 and RAM network inh 0.8.
`Cc1cc(N/N=C/c2ccccc2Br)nc2ccccc12` gave Yeast growth inh -19.3, Yeast lifespan up -6.4, WT yeast gro inh 70.1* and RAM network inh -0.8.
Screening Cc1onc(-c2ccccc2)c1C(=O)Nc1nnc(COc2ccc(Cl)cc2)s1 returned Yeast growth inh -21.6, Yeast lifespan up -15.4, WT yeast gro inh 63.4* and RAM network inh 2.7.
Screening Cc1ccc(S(=O)(=O)NCC(=O)OCc2csc(-c3ccccc3)n2)cc1 returned Yeast growth inh -19.6, Yeast lifespan up 1.3, WT yeast gro inh 1.4 and RAM network inh 3.2.
O=C(/C=C/Nc1cccc(C(F)(F)F)c1)C(F)(F)F was read as Yeast growth inh -40.8, Yeast lifespan up -25.0, WT yeast gro inh 65.4* and RAM network inh 3.4.
`COc1ccc(CN(C(=O)Cn2nnc(-c3ccc(C)o3)n2)C(C(=O)NCC2CCCO2)c2ccco2)cc1` (centres undefined) gave WT yeast gro inh -6.2 and RAM network inh 9.1*.
For COC(=O)c1nn(-c2ccccc2)c(Cl)c1/C=N/O the results were WT yeast gro inh -4.4 and RAM network inh 1.0.
For CCOc1ccc(NC(=S)N(CCc2c(C)[nH]c3ccc(C)cc23)Cc2ccco2)cc1 the results were Yeast growth inh 12.0, Yeast lifespan up -1.4, WT yeast gro inh 67.0* and RAM network inh 3.3.

High-throughput results (PubChem BioAssay)
